Assay results published in ChEMBL document CHEMBL1671813, “Discovery of potent competitive antagonists and positive modulators of the P2X2 receptor” (J Med Chem, 2011).

Columns and labels:
P2X purinoceptor 2 = molecular target: T1, P2X purinoceptor 2 (Rattus norvegicus, UniProt P49653); assay: Antagonist activity against rat P2X2 receptor expressed in Xenopus laevis oocyte assessed as inhibition of ATP-induced inward current by two-electrode voltage-clamp electrophysiology
T1 sequence (P49653 whole entry): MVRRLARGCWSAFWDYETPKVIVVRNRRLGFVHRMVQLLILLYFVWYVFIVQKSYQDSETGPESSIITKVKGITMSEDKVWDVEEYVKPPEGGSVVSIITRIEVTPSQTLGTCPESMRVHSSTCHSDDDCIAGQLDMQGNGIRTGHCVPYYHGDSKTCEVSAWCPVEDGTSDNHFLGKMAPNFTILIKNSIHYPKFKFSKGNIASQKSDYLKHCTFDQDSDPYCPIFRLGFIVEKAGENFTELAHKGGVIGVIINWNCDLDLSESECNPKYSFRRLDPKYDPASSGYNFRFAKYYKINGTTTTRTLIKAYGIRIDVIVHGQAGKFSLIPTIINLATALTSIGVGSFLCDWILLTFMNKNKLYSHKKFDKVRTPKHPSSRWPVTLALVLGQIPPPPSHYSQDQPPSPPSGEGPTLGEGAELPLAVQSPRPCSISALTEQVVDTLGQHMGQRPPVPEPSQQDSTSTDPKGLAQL

P2X purinoceptor 4 = molecular target: T2, P2X purinoceptor 4 (Rattus norvegicus, UniProt P51577); assay: Antagonist activity against rat P2X4 receptor expressed in Xenopus laevis oocyte assessed as inhibition of ATP-induced inward current by two-electrode voltage-clamp electrophysiology
T2 sequence (P51577 whole entry): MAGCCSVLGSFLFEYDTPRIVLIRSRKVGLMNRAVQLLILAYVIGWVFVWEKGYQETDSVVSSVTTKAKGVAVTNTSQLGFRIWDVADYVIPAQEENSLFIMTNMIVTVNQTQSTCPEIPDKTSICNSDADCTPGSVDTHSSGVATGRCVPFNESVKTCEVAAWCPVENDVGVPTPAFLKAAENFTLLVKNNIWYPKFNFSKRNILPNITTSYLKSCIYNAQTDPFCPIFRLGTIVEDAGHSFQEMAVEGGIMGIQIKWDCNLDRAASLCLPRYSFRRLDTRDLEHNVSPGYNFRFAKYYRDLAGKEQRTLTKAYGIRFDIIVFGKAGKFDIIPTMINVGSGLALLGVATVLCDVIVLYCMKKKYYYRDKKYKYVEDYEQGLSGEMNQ

[1] = molecular target: P2Y purinoceptor 6 (Rattus norvegicus) (UniProt Q63371); assay: Antagonist activity against rat P2Y6 receptor expressed in 1321N1 astrocytoma cells by calcium mobilization assay
P2Y purinoceptor 4 = P2Y purinoceptor 4 (Homo sapiens, UniProt P51582); assay: Antagonist activity against human P2Y4 receptor expressed in 1321N1 astrocytoma cells by calcium mobilization assay; type: functional, cell-based
Sequence of P2Y purinoceptor 4 (P51582 whole entry): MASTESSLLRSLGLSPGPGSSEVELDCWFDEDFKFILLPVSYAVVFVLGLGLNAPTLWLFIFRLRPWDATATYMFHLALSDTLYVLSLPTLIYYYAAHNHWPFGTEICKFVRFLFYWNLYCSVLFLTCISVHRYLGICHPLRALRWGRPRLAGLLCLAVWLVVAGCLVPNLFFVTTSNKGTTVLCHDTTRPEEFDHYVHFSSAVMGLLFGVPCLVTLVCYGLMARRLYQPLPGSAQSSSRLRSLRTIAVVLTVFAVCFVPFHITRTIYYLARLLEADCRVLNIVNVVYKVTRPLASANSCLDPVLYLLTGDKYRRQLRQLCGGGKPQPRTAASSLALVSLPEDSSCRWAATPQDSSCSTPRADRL
In short: (§1)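 Astrocytoma cell lines stably transfected with human P2Y2, human P2Y4 or rat P2Y6 receptor. Inhibition of receptor-mediated intracellular calcium mobilization was measured.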

P2Y purinoceptor 2 = P2Y purinoceptor 2 (Homo sapiens, UniProt P41231); assay: Antagonist activity against human P2Y2 receptor expressed in 1321N1 astrocytoma cells by calcium mobilization assay; type: functional, cell-based
Sequence of P2Y purinoceptor 2 (P41231 whole entry): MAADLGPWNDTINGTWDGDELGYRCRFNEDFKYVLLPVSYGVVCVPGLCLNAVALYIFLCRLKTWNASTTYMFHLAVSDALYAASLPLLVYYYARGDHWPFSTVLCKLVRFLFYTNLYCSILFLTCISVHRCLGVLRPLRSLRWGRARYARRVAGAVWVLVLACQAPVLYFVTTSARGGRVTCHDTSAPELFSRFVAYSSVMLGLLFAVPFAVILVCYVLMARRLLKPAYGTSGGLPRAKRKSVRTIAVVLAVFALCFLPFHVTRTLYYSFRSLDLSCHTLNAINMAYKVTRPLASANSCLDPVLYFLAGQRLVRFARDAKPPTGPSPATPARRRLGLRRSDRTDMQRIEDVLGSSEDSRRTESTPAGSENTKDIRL
In short: as §1

[2] = molecular target: T3, P2X purinoceptor 2 (Rattus norvegicus) (UniProt P49653); assay: Antagonist activity against rat P2X2 receptor expressed in Xenopus laevis oocyte assessed as potentiation of ATP-induced inward current at 100 nM by two-electrode voltage-clamp electrophysiology
T3 sequence (whole entry): T1 sequence (P49653 whole entry)

Row | Structure (SMILES) | IC50 (P2X purinoceptor 2) [nM] | IC50 (P2X purinoceptor 4) [nM] | IC50 [1] [nM] | IC50 (P2Y purinoceptor 4) [nM] | IC50 (P2Y purinoceptor 2) [nM] | potentiation % [2] [%]
1 | Nc1c(S(=O)(=O)O)cc(Nc2cc(Nc3nc(Cl)nc(Cl)n3)cc(C(=O)O)c2)c2c1C(=O)c1ccccc1C2=O | 293 | > 10000 | 2550 | 1450 | 3270 | –
2 | Nc1c(S(=O)(=O)O)cc(Nc2cccc3ccccc23)c2c1C(=O)c1ccccc1C2=O | > 10000 | > 10000 | – | – | – | –
3 | CCOP(=O)(Cc1ccc(Nc2cc(S(=O)(=O)O)c(N)c3c2C(=O)c2ccccc2C3=O)cc1)OCC | 1000 | > 10000 | – | – | – | –
4 | Nc1c(S(=O)(=O)O)cc(Nc2ccc(O)cc2)c2c1C(=O)c1ccccc1C2=O | 588 | > 10000 | 5300 | 2220 | – | –
5 | Nc1c(S(=O)(=O)O)cc(Nc2ccccc2)c2c1C(=O)c1ccccc1C2=O [ACID BLUE 25] | 1000 | > 10000 | 84600 | – | – | –
6 | COc1ccccc1Nc1cc(S(=O)(=O)O)c(N)c2c1C(=O)c1ccccc1C2=O | 2000 | > 10000 | – | – | – | –
7 | Nc1c(S(=O)(=O)O)cc(Nc2ccc(CC(=O)O)cc2)c2c1C(=O)c1ccccc1C2=O | 1000 | > 10000 | – | – | – | –
8 | Nc1c(S(=O)(=O)O)cc(Nc2ccc(Oc3ccccc3)cc2)c2c1C(=O)c1ccccc1C2=O | 1000 | > 10000 | – | – | – | –
9 | Nc1c(S(=O)(=O)O)cc(Nc2ccccc2C(=O)O)c2c1C(=O)c1ccccc1C2=O | 1000 | > 10000 | – | – | – | –
10 | CCOc1ccccc1Nc1cc(S(=O)(=O)O)c(N)c2c1C(=O)c1ccccc1C2=O | 1000 | > 10000 | – | – | – | –
11 | Nc1c(S(=O)(=O)O)cc(Nc2ccc(F)cc2)c2c1C(=O)c1ccccc1C2=O | 1000 | > 10000 | – | – | – | –
12 | Nc1c(S(=O)(=O)O)cc(Nc2cc(Cl)ccc2C(=O)O)c2c1C(=O)c1ccccc1C2=O | 1000 | > 10000 | – | – | – | –
13 | Nc1cc(Nc2cc(S(=O)(=O)O)c(N)c3c2C(=O)c2ccccc2C3=O)cc(C(=O)O)c1 | 1000 | > 10000 | – | – | – | –
14 | Cc1ccc(Nc2cc(S(=O)(=O)O)c(N)c3c2C(=O)c2ccccc2C3=O)c(C)c1 | 1000 | > 10000 | – | – | – | –
15 | Nc1c(S(=O)(=O)O)cc(Nc2ccc(Cl)cc2C(=O)O)c2c1C(=O)c1ccccc1C2=O | 1000 | > 10000 | – | – | – | –
16 | Nc1c(S(=O)(=O)O)cc(Nc2cccc(C(F)(F)F)c2)c2c1C(=O)c1ccccc1C2=O | > 1000 | – | – | – | – | –
17 | Cc1cccc(Nc2cc(C)c(N)c3c2C(=O)c2ccccc2C3=O)c1 | > 10000 | > 10000 | – | – | – | –
18 | Nc1c(S(=O)(=O)O)cc(Nc2ccc(C(=O)O)cc2)c2c1C(=O)c1ccccc1C2=O | 1000 | > 10000 | – | – | – | –

Row | Structure (SMILES) | IC50 (P2X purinoceptor 2) [nM] | IC50 (P2X purinoceptor 4) [nM] | IC50 [1] [nM] | IC50 (P2Y purinoceptor 4) [nM] | IC50 (P2Y purinoceptor 2) [nM] | potentiation % [2] [%]
19 | Nc1ccc(Nc2cc(S(=O)(=O)O)c(N)c3c2C(=O)c2ccccc2C3=O)cc1 | > 10000 | > 10000 | – | – | – | –
20 | Cc1cc(Nc2ccccc2)c2c(c1N)C(=O)c1ccccc1C2=O | > 10000 | > 10000 | – | – | – | –
21 | Nc1c(S(=O)(=O)O)cc(NC2CCCCC2)c2c1C(=O)c1ccccc1C2=O | 1000 | > 10000 | – | – | – | –
22 | Cc1cccc(Nc2cc(S(=O)(=O)O)c(N)c3c2C(=O)c2ccccc2C3=O)c1C | 1000 | > 10000 | – | – | – | –
23 | Nc1c(S(=O)(=O)O)cc(Nc2ccccc2O)c2c1C(=O)c1ccccc1C2=O | 1000 | > 10000 | – | – | – | –
24 | Cc1ccc(Nc2cc(S(=O)(=O)O)c(N)c3c2C(=O)c2ccccc2C3=O)cc1 | 1000 | > 10000 | – | – | – | –
25 | Cc1cc(C)cc(Nc2cc(S(=O)(=O)O)c(N)c3c2C(=O)c2ccccc2C3=O)c1 | – | – | – | – | – | 106
26 | Cc1cc(C)c(Nc2cc(S(=O)(=O)O)c(N)c3c2C(=O)c2ccccc2C3=O)c(C)c1 [ACID BLUE 129] | 1000 | > 10000 | – | – | – | –
27 | Nc1c(S(=O)(=O)O)cc(Nc2ccc(Nc3nc(Cl)nc(Cl)n3)cc2)c2c1C(=O)c1ccccc1C2=O | 117 | > 10000 | 10000 | 10000 | 12100 | –
28 | Cc1c(N)cccc1Nc1cc(S(=O)(=O)O)c(N)c2c1C(=O)c1ccccc1C2=O | 1000 | > 10000 | – | – | – | –
29 | COc1ccc(Nc2cc(S(=O)(=O)O)c(N)c3c2C(=O)c2ccccc2C3=O)cc1 | 1730 | > 10000 | – | – | – | –
30 | Nc1ccccc1Nc1cc(S(=O)(=O)O)c(N)c2c1C(=O)c1ccccc1C2=O | 1000 | > 10000 | – | – | – | –
31 | Nc1c(S(=O)(=O)O)cc(Nc2cc(F)cc(F)c2)c2c1C(=O)c1ccccc1C2=O | > 1000 | – | – | – | – | –
32 | Cc1cc(C)c(Nc2cc(S(=O)(=O)O)c(N)c3c2C(=O)c2ccccc2C3=O)c(C)c1N | 1000 | > 10000 | – | – | – | –
33 | Cc1ccccc1Nc1cc(S(=O)(=O)O)c(N)c2c1C(=O)c1ccccc1C2=O | 1000 | > 10000 | – | – | – | –
34 | Nc1c(S(=O)(=O)O)cc(Nc2cccc(Nc3nc(Cl)nc(Cl)n3)c2)c2c1C(=O)c1ccccc1C2=O | 86 | – | > 10000 | 10000 | 24300 | –
35 | Nc1c(S(=O)(=O)O)cc(Nc2ccc(Nc3nc(O)nc(O)n3)cc2)c2c1C(=O)c1ccccc1C2=O | 197 | > 10000 | – | 10000 | 30000 | –
36 | COc1cc(Nc2cc(S(=O)(=O)O)c(N)c3c2C(=O)c2ccccc2C3=O)cc(OC)c1 | > 1000 | – | – | – | – | –

Results, then the compound that gave them:

Row | IC50 (P2X purinoceptor 2) [nM] | IC50 (P2X purinoceptor 4) [nM] | IC50 [1] [nM] | IC50 (P2Y purinoceptor 4) [nM] | IC50 (P2Y purinoceptor 2) [nM] | potentiation % [2] [%] | Structure (SMILES)
37 | 1000 | > 10000 | – | – | – | – | Nc1c(S(=O)(=O)O)cc(Nc2cccc(C(=O)O)c2)c2c1C(=O)c1ccccc1C2=O
38 | > 1000 | > 10000 | – | – | – | – | Nc1c(S(=O)(=O)O)cc(Nc2ccc(Nc3ncccn3)cc2)c2c1C(=O)c1ccccc1C2=O
39 | > 1000 | – | – | – | – | – | CCc1cccc(Nc2cc(S(=O)(=O)O)c(N)c3c2C(=O)c2ccccc2C3=O)c1
40 | 1000 | > 10000 | – | – | – | – | Nc1c(S(=O)(=O)O)cc(Nc2ccc(S(=O)(=O)O)cc2)c2c1C(=O)c1ccccc1C2=O
41 | > 1000 | 40000 | – | – | – | – | Nc1c(S(=O)(=O)O)cc(Nc2ccc(Nc3nc(Cl)nc(Nc4ccccc4S(=O)(=O)O)n3)c(S(=O)(=O)O)c2)c2c1C(=O)c1ccccc1C2=O [CIBACRON BLUE 3GA]
42 | 1000 | > 10000 | – | – | – | – | Nc1c(S(=O)(=O)O)cc(Nc2cccc(Br)c2)c2c1C(=O)c1ccccc1C2=O
43 | 582 | > 10000 | > 10000 | > 10000 | 24200 | – | COc1nc(Cl)nc(Nc2ccc(Nc3cc(S(=O)(=O)O)c(N)c4c3C(=O)c3ccccc3C4=O)cc2S(=O)(=O)O)n1
44 | > 10000 | > 10000 | – | – | – | – | Nc1c(S(=O)(=O)O)cc(Nc2ccccc2S(=O)(=O)O)c2c1C(=O)c1ccccc1C2=O
45 | 690 | > 10000 | – | – | – | – | CC(=O)Nc1ccc(Nc2cc(S(=O)(=O)O)c(N)c3c2C(=O)c2ccccc2C3=O)cc1
46 | 1000 | > 10000 | – | – | – | – | Nc1c(S(=O)(=O)O)cc(Nc2ccc(Nc3ncccn3)c(S(=O)(=O)O)c2)c2c1C(=O)c1ccccc1C2=O
47 | 1000 | > 10000 | – | – | – | – | Nc1cccc(Nc2cc(S(=O)(=O)O)c(N)c3c2C(=O)c2ccccc2C3=O)c1
48 | 1160 | > 10000 | – | – | – | – | Nc1c(S(=O)(=O)O)cc(Nc2ccc(Nc3nc(Cl)nc(Cl)n3)c(S(=O)(=O)O)c2)c2c1C(=O)c1ccccc1C2=O
49 | 1000 | > 10000 | – | – | – | – | Nc1cc(Nc2cc(S(=O)(=O)O)c(N)c3c2C(=O)c2ccccc2C3=O)ccc1S(=O)(=O)O
50 | – | – | – | – | – | 110 | Nc1c(S(=O)(=O)O)cc(Nc2ccc(Nc3ccccc3)c(S(=O)(=O)O)c2)c2c1C(=O)c1ccccc1C2=O
51 | > 1000 | – | – | – | – | – | Nc1c(S(=O)(=O)O)cc(Nc2cccc([N+](=O)[O-])c2)c2c1C(=O)c1ccccc1C2=O
52 | 300 | – | – | – | – | – | Nc1c(S(=O)(=O)O)cc(Nc2ccc(S(=O)(=O)O)c(Nc3nc(O)nc(O)n3)c2)c2c1C(=O)c1ccccc1C2=O
53 | 1000 | > 10000 | – | – | – | – | Nc1c(S(=O)(=O)O)cc(Nc2ccc(O)c(C(=O)O)c2)c2c1C(=O)c1ccccc1C2=O
54 | 1000 | > 10000 | – | – | – | – | Nc1ccc(Nc2cc(S(=O)(=O)O)c(N)c3c2C(=O)c2ccccc2C3=O)cc1S(=O)(=O)O
55 | 100 | – | > 10000 | 21800 | – | – | Nc1c(S(=O)(=O)O)cc(Nc2cccc(Cl)c2)c2c1C(=O)c1ccccc1C2=O
56 | > 1000 | – | – | – | – | – | Nc1c(S(=O)(=O)O)cc(Nc2cccc(F)c2)c2c1C(=O)c1ccccc1C2=O
